Measurements: article PMC10250156 (Molecular Metabolism, 2023)
Blank lines part the entries; values can stand above or below the molecule they belong to.

How the values were obtained:
[1] = Chiral HPLC analysis of zeaxanthin stereoisomers in tissues; format: in vivo; settings: Isx^−/−/Bco2^−/− mice on 250 mg/kg 3R,3′R-zeaxanthin diet
[2] = Light exposure experiment: zeaxanthin metabolites in eye and liver by HPLC; format: in vivo; settings: albino Isx^−/−/Bco2^−/− mice, 250 mg/kg zeaxanthin, 4 weeks
Procedure, shortened: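 Albino mice were fed the 250 mg/kg or control diet for 4 weeks after weaning. Three groups were used: 24 h/day darkness (DC), a 12/12 h light/dark cycle (L/DC), or L/DC plus twice-weekly light stress from week 2 (LS). For light stress, mice were dark-adapted overnight, pupils were dilated with 1% tropicamide, and mice received 85,000 lux white light for 2 min. Whole eye and liver carotenoids were then quantified by HPLC.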

[3] = Food intake and liver weight during zeaxanthin dietary intervention; format: in vivo; settings: Bco2^−/− and Isx^−/−/Bco2^−/− mice, 0, 50, 250 mg/kg diet
Procedure, shortened: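 Male and female mice were placed on vitamin A-free diets after weaning at 4 weeks old, for 4 weeks. Zeaxanthin was given as water-soluble beadlets incorporated into the diet. Fresh diet was given weekly, and body weight was recorded then. Food consumption was the leftover food per cage divided by the number of mice in the cage. At study end, mice were anaesthetised and livers dissected and weighed.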

[4] = tested on: albino Isx^−/−/Bco2^−/− mice; experiment: Skin colour phenotype of supplemented albino mice; format: in vivo; settings: 250 mg/kg zeaxanthin, 4 weeks, hypercarotenemia
Procedure, shortened: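 Albino mice were fed a vitamin A-free diet containing 250 mg/kg zeaxanthin or no zeaxanthin (control) for 4 weeks, starting immediately after weaning. Skin colour of the ears, eyelids and nostrils was inspected and photographed.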

[5] = HPLC analysis of zeaxanthin content in fecal matter during dietary intervention; format: in vivo, mice; settings: 50 mg/kg zeaxanthin supplementation, 28 days
Procedure, shortened: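 Mice were fed vitamin A-free diets starting at weaning. Feces were collected on days 0, 1, 2, 4, 7, 14, 21 and 28 of the 28-day intervention. Carotenoids were extracted from about 25 mg feces under dim red light (<600 nm). Zeaxanthin was quantified by HPLC.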

[6] = tested on: albino Isx^−/−/Bco2^−/− mice; experiment: Electroretinography; format: in vivo; settings: 250 mg/kg versus 0 mg/kg, 4 weeks
[7] = format: in vivo, mice
Procedure, shortened: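 Male and female mice were fed vitamin A-free diets for 4 weeks from weaning; the WT cohort received the 250 mg/kg diet. Tissues were weighed and snap-frozen at -80 °C. Carotenoids were extracted under dim red light from about 25 mg of intestinal segments, liver or eWAT, 100 uL serum, or one whole eye. Analysis was normal-phase silica HPLC with diode-array detection. Data are means ± SD, n=5 (eWAT: 3 females, 2 males); two-way ANOVA.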

[8] = tested on: albino Isx^−/−/Bco2^−/− mice; experiment: Optical coherence tomography; format: in vivo; settings: 250 mg/kg versus 0 mg/kg, 4 weeks

Structure (SMILES): CC1=C(/C=C/C(C)=C/C=C/C(C)=C/C=C/C=C(C)/C=C/C=C(C)/C=C/C2=C(C)C[C@H](O)CC2(C)C)C(C)(C)C[C@H](O)C1 [3R, 3′S-zeaxanthin]
presence in the eyes by chiral HPLC [1]: no peak with a retention time of 3R, 3′S-zeaxanthin was detected

concentration in the eyes of L/DC and LS groups compared to DC group [2]: increased
Structure (SMILES): CC1=CC(=O)CC(C)(C)C1/C=C/C(C)=C/C=C/C(C)=C/C=C/C=C(C)/C=C/C=C(C)/C=C/C1C(C)=CC(=O)CC1(C)C (centres unmarked) [oxidized zeaxanthin, ε,ε-carotene 3, 3′-dione]

effect on food intake [3]: did not affect food intake | skin phenotype (ears, eyelids, nostrils) [4]: yellow skin color phenotype | fecal zeaxanthin excretion, Isx^−/−/Bco2^−/− versus Bco2^−/− mice [5]: excreted less zeaxanthin | total zeaxanthin or its oxidized form in liver between light treatment groups [2]: no light-dependent increase | ocular levels between different light groups ([2]; DC, L/DC, LS): remained relatively constant | ERG responses under photopic and scotopic conditions [6]: normal responses | total zeaxanthin in eWAT, Isx^−/−/Bco2^−/− versus Bco2^−/− mice ([7]; 50 mg/kg or 250 mg/kg diet, 4 weeks): significantly higher amounts | concentration of carotenoids in eWAT and eyes compared with kidney and serum ([7]; 50 mg/kg zeaxanthin, Bco2^−/− and Isx^−/−/Bco2^−/− mice): two-fold higher | amount of zeaxanthin in jejunum relative to other parts of the intestine ([7]; WT mice, 250 mg/kg diet, 4 weeks, major metabolite parent compound): highest amount
Structure (SMILES): CC1=C(/C=C/C(C)=C/C=C/C(C)=C/C=C/C=C(C)/C=C/C=C(C)/C=C/C2=C(C)C[C@@H](O)CC2(C)C)C(C)(C)C[C@H](O)C1 [zeaxanthin, 3R,3′R-zeaxanthin]
liver weight between dietary groups ([3]; 4 weeks): no significant difference in liver weight | form of zeaxanthin detectable in liver ([7]; 50 mg zeaxanthin diet, Bco2^−/− and Isx^−/−/Bco2^−/− mice, 4 weeks): only the oxidized form of zeaxanthin became detectable | OCT: retinal morphology, supplemented versus non-supplemented mice [8]: no differences in the stratification of the retinal layers
